# Assay outcomes as filed in PubChem.
# Shown are actives, neighbours in structure and some others; about 2.1% of the full set was active somewhere.
# IMP-1 inh: IMP-1 metallo-beta-lactamase inhibitors, primary screen, biochemical, epi-absorbance readout, Pseudomonas aeruginosa enzyme; metallo-beta-lactamase IMP-1 (Pseudomonas aeruginosa); purified IMP-1, nitrocefin hydrolysis, epi-absorbance fluorescence; inhibition, % at 5.6 µM; 0.45% of 290,000 active; AID 1556, 2009;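 active = inhibition above the mean plus 3 SD of all compounds in the same screening run, cut at about 4.5% in these data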;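 note: 0% = IMP-1 with DMSO and 100% = DMSO wells lacking enzyme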
#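 Test system: recombinant IMP-1 enzyme, purified / Medium: HEPES buffer pH 7.1 with ZnSO4 and Brij 35 / Doses: single dose, 5.6 µM / Times: 25 °C, 15 min preincubation, 25 min reaction / Detection: Epi-absorbance via hydrolysed-nitrocefin quenching of white-plate fluorescence, 480/530 nm, EDTA stop / Evaluation: percent inhibition from optical density relative to buffer-blank wells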
# DNA FID counter-1: compounds displacing fluorescent DNA intercalator, primary screen, artefact control for HCV NS3 helicase inhibitor project, biochemical, FID fluorescence. DNA fluorescent intercalator displacement. inhibition, % at 7.9 µM. 0.17% of 290,000 active. AID 1845, 2009;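 note: 0% = vehicle and 100% = reference compound; higher means more ethidium bromide displaced from hairpin DNA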
# VIM-2 inh: VIM-2 metallo-beta-lactamase inhibitors, primary screen, biochemical, epi-absorbance readout, Pseudomonas aeruginosa enzyme; purified VIM-2, nitrocefin hydrolysis, epi-absorbance fluorescence; 0.89% of 290,000 active; inhibition, % at 5.6 µM;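 active = inhibition above the mean of all tested compounds plus 3 SD, cutoff set per screening run, cut at about 7.5% in these data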;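 note: red hydrolysis product quenches plate fluorescence so inhibitors raise well fluorescence; 0% = enzyme with DMSO and 100% = DMSO without enzyme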
# SUMO HTRF inh: inhibitors of in vitro SUMOylation cascade, primary screen, biochemical, HTRF, uHTS; HTRF SUMOylation assay, SAE1/SAE2 + UBC9; inhibition, % at 35 µM; 0.36% of 290,000 active; SUMO-conjugating enzyme UBC9 (Homo sapiens), P63279; in the data active = inhibition above about 50%, passing the limit was not always enough; inconclusive = no clear call, values can overlap the other calls
# Target sequence (P63279 whole entry, looked up): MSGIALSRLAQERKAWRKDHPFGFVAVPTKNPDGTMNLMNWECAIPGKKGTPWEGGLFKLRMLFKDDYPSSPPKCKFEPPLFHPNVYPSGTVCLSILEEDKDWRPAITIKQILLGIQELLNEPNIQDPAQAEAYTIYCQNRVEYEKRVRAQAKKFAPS
# NS3 helicase inh: inhibitors of HCV NS3 helicase, primary screen, biochemical, Cy5 molecular beacon fluorescence. inhibition, % at 10.9 µM. 0.56% of 290,000 active. NS3 helicase DNA unwinding. Hepatitis C virus NS3 helicase;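 active = inhibition above the mean of all tested compounds plus 3 SD, set per campaign, cut at about 35% in these data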;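 note: 0% = DMSO wells and 100% = thioflavine S control wells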
#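 Control set: DMSO versus 110 µM thioflavine S; Material: NS3 helicase fragment of HCV; Measured by: Cy5 fluorescence at 0 and 60 min, beacon hairpin quenching; Read-out basis: percent inhibition from t60/t0 fluorescence ratio; Times: reaction time 60 min, 25 °C; Repeats: single replicate; Compound dosing: single dose, 10.9 µM nominal final, DMSO 0.8% final.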
# NS3 helicase cf: HCV NS3 helicase inhibitors, retest, confirmation, biochemical, Cy5 molecular beacon fluorescence, triplicate; inhibition, % at 10.9 µM; shares compounds with NS3 helicase inh; 31% of 1,600 active; NS3 helicase DNA unwinding;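 active = inhibition above the mean of all tested compounds plus 3 SD, cutoff set per campaign, cut at about 36% in these data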
# DNA FID counter-2: compounds displacing fluorescent DNA intercalator, artefact control for HCV NS3 helicase inhibitor project, biochemical, FID fluorescence, triplicate; 4% of 1,600 active; DNA fluorescent intercalator displacement; shares compounds with NS3 helicase inh; inhibition, % at 7.9 µM; AID 1945, 2009;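 note: 0% = vehicle and 100% = reference compound; higher means more displacement of ethidium bromide from the DNA hairpin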
# FID counter DR: compounds displacing fluorescent intercalator from DNA, dose response, counter-screen for HCV NS3 helicase inhibitor project, biochemical, fluorescence; shares compounds with NS3 helicase inh; fluorescent intercalator displacement from DNA; IC50, µM; 120 tested, under 10 active; AID 2172, 2009; call rule not given here
# The depositor's hits bear a star; u = inconclusive; x = no result shown. Cut-off read from the data, not from the text of the source, unless noted: active = inhibition above about 37%; inactive = the rest.
SMILES,IMP-1 inh,DNA FID counter-1,VIM-2 inh,SUMO HTRF inh,NS3 helicase inh,NS3 helicase cf,DNA FID counter-2,others
CC1CCN(c2nc3ccc(C(=O)N4CCN(Cc5ccc6c(c5)OCO6)CC4)cc3s2)CC1,-3,-14,-4,-17,0,x,x,
Cc1c(CC(=O)NCC(=O)O)c(=O)oc2cc3occ(-c4ccccc4)c3cc12,-1,-13,0,10,38*,51*,-29,
CCOC(=O)/C=C/C(=O)OCc1csc(CC(=O)Nc2ccccc2C)n1,-5,-39,-3,0,38*,-19,-25,
CN(C(=O)c1cccc(C#CC(C)(C)O)c1)C1CCCN(Cc2ccccc2F)C1 (stereo not given),-4,-23,0,5,5,x,x,
CCN(C(=O)c1nn(-c2ccc(OC)cc2)c(=O)c2c1c1ccccc1n2C)c1ccc(OC)cc1,-4,-5,0,-6,1,x,x,
O=C(c1ccc2c(c1)OCO2)C1CCCN(Cc2c(F)ccc(F)c2F)C1 (stereo not given),-3,-13,-1,10,5,x,x,
CCn1c2ccccc2c2nnc(SCC(=O)OCN3C(=O)c4ccccc4C3=O)nc21,-5,9,-1,21,3,x,x,
Oc1ccc(N=Nc2ccccc2C(F)(F)F)c2cccnc12,-4,-3,-8,-20,49*,0,3,
COc1ccc(Oc2ccc3c(C(F)(F)F)cc(C(F)(F)F)nc3n2)cc1,-2,-3,-1,-30,2,x,x,
N#C/C(=C\c1ccc(OCc2ccc(C(=O)O)cc2)cc1)C(=O)NCc1ccccc1,-2,-29,-1,15,39*,70*,-27,FID counter DR=>79
COc1ccc(/C(N)=N/OC(=O)/C=C/c2ccccc2)cc1,-3,-2,-3,-7,-1,x,x,
CSc1ccc(C2C(C(=O)c3ccco3)=C(O)C(=O)N2c2nnc(SC)s2)cc1 (stereo not given),0,-27,0,16,39*,89*,4,FID counter DR=>79
CCCN(C(=O)Cc1ccc(S(=O)(=O)N2CCOCC2)s1)c1c(N)n(Cc2ccccc2)c(=O)[nH]c1=O,-1,-18,1,-3,2,x,x,
CCN(CC)S(=O)(=O)c1ccc(NC(=O)COC(=O)c2ccc(NC(=O)CC#N)cc2)cc1,-2,-10,-2,11,41*,11,16,
Cc1ccc(-c2n[nH]c(=S)n2/N=C/C=C/c2ccccc2[N+](=O)[O-])cc1,-3,-8,-5,36,0,x,x,
CCOC(=O)c1c(S(=O)(=O)NCCc2ccc(OC)c(OC)c2)c(C)n(C)c1C,2,-21,2,4,39*,-11,-20,
COc1ccc(OCc2cc(C(=O)NC3CCOC(C)(C)C3)no2)c2ccccc12 (stereo not given),-4,-10,-2,32,47*,-19,-35,
COCCNS(=O)(=O)c1ccc2c3c(cccc13)C(=O)N2C,-2,-1,-2,u,2,x,x,
CC(=O)c1ccc2c(c1)C1C=CCC1C(C(=O)O)N2 (stereo not given),-1,-13,0,78*,51*,90*,1,
COc1cccc(CNC(=O)CN2C(=O)CSc3ccc(S(=O)(=O)N4CCCCC4)cc32)c1,-1,-44,-4,x,-5,x,x,
NC(=O)CC1Nc2cccc3cccc(c23)NC1=O (stereo not given),9.1*,-13,8.1*,11,61*,-7,24,
Cc1cc(C)n(Cc2ccc(C(=O)O)cc2)n1,-1,-7,-3,14,-2,x,x,
O=C(O)CCC(=O)N1N=C(c2c(-c3ccccc3)c3cc(Cl)ccc3[nH]c2=O)CC1c1cccs1 (stereo not given),-2,-42,-4,24,37*,90*,-9,
O=C(NCCCN1CCOCC1)C(=O)N/N=C/c1c2ccccc2cc2ccccc12,-1,10,0,-25,-15,x,x,
CCOC(=O)c1ccc(NC(=O)c2ccc[n+]([O-])c2)cc1,-3,-6,-2,12,2,x,x,
SMILES,IMP-1 inh,DNA FID counter-1,VIM-2 inh,SUMO HTRF inh,NS3 helicase inh,NS3 helicase cf,DNA FID counter-2,others
COc1ccc(CN2CCC(Oc3ccc(C(=O)N4CCCC4)cc3)CC2)c(F)c1,3,2,-1,2,-6,x,x,
CCOC(=O)c1ccc(NC(=O)Cn2ncc(Cl)c(Cl)c2=O)cc1,0,-8,-3,2,20,x,x,
COc1cc(C2C(C(=O)c3ccc(C)o3)=C(O)C(=O)N2c2cc(C)on2)ccc1OCc1ccccc1 (stereo not given),-3,-47,-3,-16,84*,188*,-26,FID counter DR=>79
S=c1nc(COc2ccccc2)[nH]c2ccccc12,1,-13,7,5,42*,-12,3,
CCc1nnc(NS(=O)(=O)c2ccc(NC(=S)NC(=O)c3ccccc3)cc2)s1,0,-17,-2,4,45*,66*,-3,
CC(=O)c1ccc(NC(=O)c2ccc3nc(-c4ccco4)c(-c4ccco4)nc3c2)cc1,0,-21,-2,92*,39*,78*,34,
CCOC(=O)CSc1ncnc2c1sc1nc(N3CCOCC3)c3c(c12)CCCC3,2,-2,0,-13,3,x,x,
COC(=O)c1c(C(=O)OC)c(-c2ccc(C)cc2)n2c1CCC2,-3,-19,-2,18,-1,x,x,
CC(C)(C)C(=O)C[n+]1ccc(C(N)=O)cc1,2,-1,0,-17,47*,-1,2,
CC1=CC(C)(C)Nc2ccc(OC(=O)CN3C(=O)c4cccc5cccc(c45)C3=O)cc21,2,-16,1,11,39*,-14,1,
S=C(Nc1ccc(Br)cc1Cl)Nn1cnnc1,-1,0,0,3,1,x,x,
O=C(N/N=C\C=C\c1ccco1)C1COc2ccccc2O1 (stereo not given),-3,-18,-5,1,44*,-2,-8,
CC(=O)c1ccccc1Oc1ncnc(N)c1[N+](=O)[O-],-3,-3,-2,-1,-8,x,x,
CCCCC(=O)NC(=S)Nc1cc(C(=O)O)ccc1Cl,0,-12,0,-1,55*,-17,1,
